The subject of assay [1] is Acinetobacter baumannii. Kind of assay: Potentiation of tobramycin-induced antibiotic activity against Acinetobacter baumannii ATCC 17978 assessed as MIC fold reduction at 8 ug/ml after 18 hrs by microbroth dilution method. The note with it: dose 8 µg/ml. It is filed as functional.
Assay [2] has as its system Acinetobacter baumannii. Put plainly: Potentiation of niclosamide-induced antibiotic activity against Acinetobacter baumannii ATCC 17978 assessed as MIC fold reduction at 8 ug/ml after 18 hrs by microbroth dilution method. In kind it is functional. The note with it: dose 8 µg/ml. A general note: In broth dilution the organism is exposed to a series of concentrations in liquid medium.

For assay [3], the system named is Acinetobacter baumannii. Kind of assay: Potentiation of cefotaxime-induced antibiotic activity against Acinetobacter baumannii ATCC 17978 assessed as MIC fold reduction at 8 ug/ml after 18 hrs by microbroth dilution method. In kind it is functional. The following applies: dose 8 µg/ml. The gist of the method:
(§1)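 Initial screen in MHB using a fixed 8 μg mL−1 of adjuvant combined with each antibiotic under 2-fold dilution. Broth microdilution used about 5 × 10^5 CFU/mL at 37 °C for 18 h, with visible turbidity read and confirmed at 590 nm. Fold-potentiation = antibiotic MIC alone ÷ antibiotic MIC with adjuvant.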

The subject of assay [4] is Acinetobacter baumannii. Put plainly: Potentiation of aztreonam-induced antibiotic activity against Acinetobacter baumannii ATCC 17978 assessed as MIC fold reduction at 8 ug/ml after 18 hrs by microbroth dilution method. It is filed as functional. The note with it: dose 8 µg/ml. The method, boiled down: as §1
For assay [5], the system named is Escherichia coli. Kind of assay: Potentiation of novobiocin-induced antibiotic activity against Escherichia coli ATCC 25922 assessed as MIC fold reduction at 8 ug/ml after 18 hrs by microbroth dilution method. In kind it is functional. The note with it: dose 8 µg/ml.
Assay [6] deals with Pseudomonas aeruginosa. Kind of assay: Potentiation of cefotaxime-induced antibiotic activity against MDR clinical isolate Pseudomonas aeruginosa PA264 assessed as MIC fold reduction at 8 ug/ml after 18 hrs by microbroth dilution method. The note with it: dose 8.0 µg/ml. In kind it is functional, organism-based. The method, boiled down:
(§2)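 Adjuvant held at a fixed 8 μg/mL while the antibiotic was 2-fold serially diluted in Mueller-Hinton broth (MHB), per CLSI microbroth dilution. Overnight cultures were adjusted in saline to 0.5 McFarland, then diluted 1:50 in MHB to about 5 × 10^5 CFU/mL final, and incubated 18 h at 37 °C. MIC was the lowest concentration with no visible turbidity, confirmed at 590 nm. Fold potentiation = MIC alone / MIC with adjuvant.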

The subject of assay [7] is Pseudomonas aeruginosa. Put plainly: Potentiation of ceftazidime-induced antibiotic activity against MDR clinical isolate Pseudomonas aeruginosa PA259 assessed as MIC fold reduction at 8 ug/ml after 18 hrs by microbroth dilution method. In kind it is functional, organism-based. The following applies: dose 8.0 µg/ml. The gist of the method: as §2
Assay [8] concerns Pseudomonas aeruginosa. Put plainly: Potentiation of ceftolozane-induced antibiotic activity against […] Pseudomonas aeruginosa PAO1 assessed as MIC fold reduction at 8 ug/ml after 18 hrs by microbroth dilution method. It is filed as functional, organism-based. The following applies: dose 8.0 µg/ml. The method, boiled down: as §2
In assay [9] the test system is Pseudomonas aeruginosa. Put plainly: Antibacterial activity against MDR clinical isolate Pseudomonas aeruginosa PA100036 assessed as reduction in bacterial growth after 18 hrs by microbroth dilution method. It is filed as functional. The gist of the method: (§3)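 Broth microdilution per CLSI in Mueller-Hinton broth (MHB). Overnight cultures were adjusted to 0.5 McFarland in saline, diluted 1:50 in MHB, and added at about 5 × 10^5 CFU/mL final to equal volumes of 2-fold serial dilutions of agent. Incubation was 18 h at 37 °C. MIC was the lowest concentration with no visible turbidity, confirmed by absorbance at 590 nm.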

In assay [10] the test system is Pseudomonas aeruginosa. Kind of assay: Antibacterial activity against MDR clinical isolate Pseudomonas aeruginosa PA101885 assessed as reduction in bacterial growth after 18 hrs by microbroth dilution method. It is filed as functional. The gist of the method: (§4)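 CLSI broth microdilution. Overnight cultures were adjusted in saline to 0.5 McFarland, diluted 1:50 in Mueller-Hinton broth (MHB), and inoculated at about 5 × 10^5 CFU/mL. Agents were 2-fold serially diluted in MHB, mixed 1:1 with inoculum, and held at 37 °C for 18 h. MIC was the lowest concentration with no visible turbidity, confirmed at 590 nm.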

Assay [11] relates to Pseudomonas aeruginosa. Kind of assay: Antibacterial activity against colistin-resistant clinical isolate Pseudomonas aeruginosa PA114228 assessed as reduction in bacterial growth after 18 hrs by microbroth dilution method. It is filed as functional. The method, boiled down:
as §3

The test system of assay [12] is Pseudomonas aeruginosa. Put plainly: Antibacterial activity against MDR clinical isolate Pseudomonas aeruginosa PA264 assessed as reduction in bacterial growth after 18 hrs in presence of cefiderocol by microbroth dilution method. In kind it is functional. The method, boiled down: (§5)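 Checkerboard in MHB. Cefiderocol was 2-fold serially diluted along one axis and the adjuvant along the other. Inoculum was prepared from 0.5 McFarland saline suspensions diluted 1:50 in MHB, giving about 5 × 10^5 CFU/mL final. Plates ran 18 h at 37 °C, with turbidity confirmed at 590 nm. FIC = combination MIC ÷ MIC alone for each agent, and FIC index = sum of both. Interpretation: ≤0.5 synergy, >0.5–4 additive, >4 antagonism.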

Assay [13] has as its system Pseudomonas aeruginosa. Put plainly: Antibacterial activity against MDR clinical isolate Pseudomonas aeruginosa PA259 assessed as potentiation of cefiderocol antibacterial activity by measuring FIC index after 18 hrs by microbroth dilution method. In kind it is functional. The method, boiled down:
as §5

The subject of assay [14] is Acinetobacter baumannii. Kind of assay: Antibacterial activity against Acinetobacter baumannii LAC-4 assessed as potentiation of cefiderocol antibacterial activity by measuring FIC after 18 hrs by microbroth dilution method. In kind it is functional. The method, boiled down: (§6)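 Checkerboard in Mueller-Hinton broth: cefiderocol 2-fold diluted on one axis, adjuvant 2-fold on the other. Overnight cultures were adjusted to 0.5 McFarland in saline, diluted 1:50 in MHB, and inoculated at about 5 × 10^5 CFU/mL. Incubation was 18 h at 37 °C. Turbidity was read visually and confirmed at 590 nm. FIC index = FIC of antibiotic + FIC of adjuvant; ≤0.5 synergy, >4 antagonism.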

The test system of assay [15] is Klebsiella pneumoniae. Kind of assay: Antibacterial activity against Klebsiella pneumoniae KP113254 assessed as reduction in bacterial growth after 18 hrs by microbroth dilution method. It is filed as functional. The method, boiled down: as §4
Assay [16] deals with Klebsiella pneumoniae. Kind of assay: Antibacterial activity against Klebsiella pneumoniae KP116381 assessed as reduction in bacterial growth after 18 hrs by microbroth dilution method. It is filed as functional. The gist of the method: as §4
The test system of assay [17] is Enterobacter cloacae. Kind of assay: Antibacterial activity against Enterobacter cloacae 118564 assessed as reduction in bacterial growth after 18 hrs by microbroth dilution method. In kind it is functional. The method, boiled down: (§7)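 CLSI microbroth dilution in MHB. Overnight cultures were adjusted to 0.5 McFarland in saline, diluted 1:50, and inoculated at about 5 × 10^5 CFU/mL. Agents were 2-fold serially diluted and incubated 18 h at 37 °C. MIC is the lowest concentration without visible turbidity, confirmed by absorbance at 590 nm. Medium with and without cells served as controls.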

The subject of assay [18] is Enterobacter cloacae. Put plainly: Antibacterial activity against Enterobacter cloacae 121187 assessed as reduction in bacterial growth after 18 hrs by microbroth dilution method. It is filed as functional. The method, boiled down: as §7
Assay [19] relates to Escherichia coli. Kind of assay: Antibacterial activity against Escherichia coli 94393 assessed as reduction in bacterial growth after 18 hrs in presence of cefiderocol by microbroth dilution method. It is filed as functional. The gist of the method: as §6
Assay [20] relates to Klebsiella pneumoniae. Kind of assay: Antibacterial activity against Klebsiella pneumoniae KP116381 assessed as reduction in bacterial growth after 18 hrs in presence of cefiderocol by microbroth dilution method. It is filed as functional. The gist of the method:
as §5

For assay [21], the system named is Enterobacter cloacae. Put plainly: Antibacterial activity against Enterobacter cloacae 117029 assessed as reduction in bacterial growth after 18 hrs in presence of cefiderocol by microbroth dilution method. In kind it is functional. The gist of the method:
as §6

Assay [22] concerns Enterobacter cloacae. Kind of assay: Antibacterial activity against Enterobacter cloacae 121187 assessed as potentiation of cefiderocol antibacterial activity by measuring FIC after 18 hrs by microbroth dilution method. In kind it is functional. The method, boiled down: as §6

Here are results for one molecule from ChEMBL document CHEMBL5136969, “A niclosamide-tobramycin hybrid adjuvant potentiates cefiderocol against P. aeruginosa” (2021).

Structures are written as SMILES. Converted amounts (≈) assume the structure as drawn. The source made the active and inactive calls. No cut-off for these calls is given here. A value given as a limit tells only on which side of the number the result lay.

As for `NC[C@H]1O[C@H](O[C@H]2[C@H](OCCCCc3cn(-c4ccc(NC(=O)c5cc(Cl)ccc5O)cc4)nn3)[C@@H](O[C@H]3O[C@H](CO)[C@@H](O)[C@H](N)[C@H]3O)[C@H](N)C[C@@H]2N)[C@H](N)C[C@@H]1O`, the “fold change (FC)” value in the assay with Acinetobacter baumannii [1], in the assay on Acinetobacter baumannii [2], in the assay on Acinetobacter baumannii [3], in the assay on Acinetobacter baumannii [4] and in the assay with Escherichia coli [5] was 4 throughout. Besides, the result in the assay on Pseudomonas aeruginosa [6], in the assay on Pseudomonas aeruginosa [7] and with Pseudomonas aeruginosa [8] was Active. In addition, the MIC in the assay with Pseudomonas aeruginosa [9] was more than 128 µg/mL; in the assay on Pseudomonas aeruginosa [10] it was more than 128 µg/mL; with Pseudomonas aeruginosa [11], 32 µg/mL (≈ 38.3 µM); in the assay on Pseudomonas aeruginosa [12] it was 0.125 µg/mL; in the assay on Klebsiella pneumoniae [15] it was more than 128 µg/mL; in the assay on Klebsiella pneumoniae [16], more than 128 µg/mL. The MIC with Enterobacter cloacae [17] was more than 128 µg/mL; in the assay on Enterobacter cloacae [18], more than 128 µg/mL; in the assay on Escherichia coli [19], 1 µg/mL; in the assay on Klebsiella pneumoniae [20] it was 0.25 µg/mL; in the assay on Enterobacter cloacae [21], 4 µg/mL. The FIC is 0.031 in the assay on Pseudomonas aeruginosa [13], 1 in the assay on Acinetobacter baumannii [14] and 1 with Enterobacter cloacae [22].

The term MIC denotes the lowest concentration that inhibits growth of the organism.
